pIC50: −log10 of the molar value. Structures can show the parent of a compound that is named as a salt. Activity calls are given as the source filed them. The rule behind the calls is not given here.
Legend:
NCI-H187 = test: Cytotoxicity against human NCI-H187 cells after 45 hrs by resazurin microplate assay; assay type: functional, cell-based; conditions: NCI-H187, 45 h
Vero = test: Cytotoxicity against african green monkey Vero cells by green fluorescent protein microplate assay; assay type: cell-based; conditions: Chlorocebus sabaeus
Plasmodium falciparum = test: Antimalarial activity against Plasmodium falciparum K1 after 24 hrs by [G-3H]hypoxanthine uptake assay; assay type: functional, organism-based; conditions: K1, 24 h
Outline: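 Multidrug-resistant K1 strain, microculture radioisotope technique. Samples dissolved in DMSO as a 10 mg/mL stock, then diluted with water before testing. IC50 reported.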

[1] = tested on: Mycobacterium tuberculosis; test: Antituberculosis activity against Mycobacterium tuberculosis; assay type: functional, organism-based
KB = test: Cytotoxicity against human KB cells after 45 hrs by resazurin microplate assay; assay type: functional, cell-based
MCF7 = test: Cytotoxicity against human MCF7 cells after 45 hrs by resazurin microplate assay; assay type: functional, cell-based; conditions: MCF7, 45 h

SMILES	pIC50 (NCI-H187)	pIC50 (Vero)	pIC50 (Plasmodium falciparum)	Activity [1]	pIC50 (KB)	pIC50 (MCF7)
Cc1c2ccncc2c(C)c2c1[nH]c1ccccc12 [ELLIPTECINE]	5.82	5.42				
COc1cccc2c1C(=O)c1c(O)c3c(c(O)c1C2=O)C[C@@](O)(C(=O)CO)C[C@@H]3O[C@H]1C[C@H](N)[C@H](O)[C@H](C)O1 [DOXORUBICIN HYDROCHLORIDE]	7.07					
CC(C)C1=C2CC[C@]3(C)[C@H](CC[C@@H]4[C@@]5(C)CCCC(C)(C)[C@@H]5[C@@H](O)C[C@]43C)[C@@]2(C)CC1 [ZEORININ]	< 3.93	< 3.93	< 4.64	inactive	< 3.93	< 3.93
CC(C)C1=C2CC[C@]3(C)[C@H]([C@H](O)C[C@@H]4[C@@]5(C)CCCC(C)(C)[C@@H]5CC[C@]43C)[C@@]2(C)CC1	< 3.93	< 3.93	< 4.64	inactive	< 3.93	< 3.93
CC1Cc2cc3c(-c4c(O)cc(O)c5c(O)c6c(cc45)CC(C)OC6=O)c(O)cc(O)c3c(O)c2C(=O)O1 (centres undefined) [ASCHERNAPHTHOPYRONE A]	5.35	< 4.02	5.14	inactive	4.77	4.06
CC(C)C1=C2CC[C@]3(C)[C@H]([C@H](O)C[C@@H]4[C@@]5(C)CCCC(C)(C)[C@@H]5[C@@H](O)C[C@]43C)[C@@]2(C)CC1	< 3.95	< 3.95	4.82	inactive	< 3.95	< 3.95
C[C@H]1[C@@H](O)O[C@@H]2O[C@@]3(C)CC[C@H]4[C@H](C)CC[C@@H]1[C@@]24OO3 [ARTENIMOL]			8.34			
CC1Cc2cc3cc(O)c(-c4c(O)cc5cc6c(c(O)c5c4O)C(=O)OC(C)C6)c(O)c3c(O)c2C(=O)O1 (centres undefined) [ASCHERNAPHTHOPYRONE B]	4.02	4.28	< 4.72	inactive	< 4.02	4.10

Source: ChEMBL document CHEMBL1157110, “Hopane-type triterpenes and binaphthopyrones from the scale insect pathogenic fungus Aschersonia paraphysata BCC 11964” (J Nat Prod, 2010)
